Legend:
WT human SLACK = target: T1, WT human SLACK (Homo sapiens, UniProt Q5JUK3); assay: Tl+ flux assay in HEK-293 cells stably expressing WT human SLACK; assay type: cell-based; settings: for IC50 / EC50: CRC; for Mode: Tl+ flux, HEK-293 cells expressing WT SLACK
T1 sequence (Q5JUK3 1-1235 isoform Q5JUK3-3): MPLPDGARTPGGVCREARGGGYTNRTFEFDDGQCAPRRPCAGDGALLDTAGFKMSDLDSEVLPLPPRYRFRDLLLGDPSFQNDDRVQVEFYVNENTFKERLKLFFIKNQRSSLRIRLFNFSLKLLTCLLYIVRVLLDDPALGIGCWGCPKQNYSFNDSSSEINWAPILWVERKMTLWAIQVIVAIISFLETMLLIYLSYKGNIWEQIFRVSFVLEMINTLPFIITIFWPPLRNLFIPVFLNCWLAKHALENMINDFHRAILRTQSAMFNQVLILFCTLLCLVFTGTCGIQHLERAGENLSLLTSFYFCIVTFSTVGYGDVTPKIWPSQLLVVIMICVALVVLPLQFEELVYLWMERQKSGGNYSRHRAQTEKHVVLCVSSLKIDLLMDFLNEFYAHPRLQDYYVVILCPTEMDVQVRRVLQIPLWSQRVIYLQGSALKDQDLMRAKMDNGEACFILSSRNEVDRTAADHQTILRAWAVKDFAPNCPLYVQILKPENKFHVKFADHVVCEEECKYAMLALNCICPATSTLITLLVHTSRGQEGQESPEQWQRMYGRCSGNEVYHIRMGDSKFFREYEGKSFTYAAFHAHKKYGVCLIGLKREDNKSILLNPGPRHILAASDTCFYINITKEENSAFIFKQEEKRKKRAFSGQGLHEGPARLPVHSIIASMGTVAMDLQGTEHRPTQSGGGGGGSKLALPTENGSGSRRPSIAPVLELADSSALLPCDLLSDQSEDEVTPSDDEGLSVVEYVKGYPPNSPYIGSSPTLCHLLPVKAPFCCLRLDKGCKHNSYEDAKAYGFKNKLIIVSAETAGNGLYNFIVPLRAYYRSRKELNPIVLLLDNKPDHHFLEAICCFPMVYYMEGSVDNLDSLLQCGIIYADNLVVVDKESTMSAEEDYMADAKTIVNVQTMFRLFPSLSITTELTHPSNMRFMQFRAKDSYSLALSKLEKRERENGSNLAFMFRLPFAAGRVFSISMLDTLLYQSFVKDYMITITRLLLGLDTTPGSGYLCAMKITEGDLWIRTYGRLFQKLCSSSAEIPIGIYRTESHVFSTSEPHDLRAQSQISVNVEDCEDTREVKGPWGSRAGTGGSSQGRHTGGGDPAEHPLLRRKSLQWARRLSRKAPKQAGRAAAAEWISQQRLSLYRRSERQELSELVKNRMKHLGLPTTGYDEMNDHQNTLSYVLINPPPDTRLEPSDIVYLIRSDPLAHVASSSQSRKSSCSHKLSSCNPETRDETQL
In short: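 Stably transfected HEK-293 cells expressing wild-type human SLACK; thallium flux read-out. IC50 or EC50 taken from concentration-response curves, and each compound classed as inhibitor, activator or not active. Efficacy is the response amplitude at 30 μM test compound, as a percentage of the maximum response to a reference SLACK inhibitor (for inhibitors) or loxapine (for activators).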

Maxi-K (Slo1 α1/β3) = Maxi-K (Slo1 α1/β3) (Homo sapiens, UniProt Q12791); assay: Tl+ flux assay in HEK-293 cells expressing Maxi-K; assay type: cell-based; settings: CRC
[1] = IC50 for compounds of mode Inh (also cells printed Inactive)

Sequence of Maxi-K (Slo1 α1/β3) (Q12791 whole entry, species assumed): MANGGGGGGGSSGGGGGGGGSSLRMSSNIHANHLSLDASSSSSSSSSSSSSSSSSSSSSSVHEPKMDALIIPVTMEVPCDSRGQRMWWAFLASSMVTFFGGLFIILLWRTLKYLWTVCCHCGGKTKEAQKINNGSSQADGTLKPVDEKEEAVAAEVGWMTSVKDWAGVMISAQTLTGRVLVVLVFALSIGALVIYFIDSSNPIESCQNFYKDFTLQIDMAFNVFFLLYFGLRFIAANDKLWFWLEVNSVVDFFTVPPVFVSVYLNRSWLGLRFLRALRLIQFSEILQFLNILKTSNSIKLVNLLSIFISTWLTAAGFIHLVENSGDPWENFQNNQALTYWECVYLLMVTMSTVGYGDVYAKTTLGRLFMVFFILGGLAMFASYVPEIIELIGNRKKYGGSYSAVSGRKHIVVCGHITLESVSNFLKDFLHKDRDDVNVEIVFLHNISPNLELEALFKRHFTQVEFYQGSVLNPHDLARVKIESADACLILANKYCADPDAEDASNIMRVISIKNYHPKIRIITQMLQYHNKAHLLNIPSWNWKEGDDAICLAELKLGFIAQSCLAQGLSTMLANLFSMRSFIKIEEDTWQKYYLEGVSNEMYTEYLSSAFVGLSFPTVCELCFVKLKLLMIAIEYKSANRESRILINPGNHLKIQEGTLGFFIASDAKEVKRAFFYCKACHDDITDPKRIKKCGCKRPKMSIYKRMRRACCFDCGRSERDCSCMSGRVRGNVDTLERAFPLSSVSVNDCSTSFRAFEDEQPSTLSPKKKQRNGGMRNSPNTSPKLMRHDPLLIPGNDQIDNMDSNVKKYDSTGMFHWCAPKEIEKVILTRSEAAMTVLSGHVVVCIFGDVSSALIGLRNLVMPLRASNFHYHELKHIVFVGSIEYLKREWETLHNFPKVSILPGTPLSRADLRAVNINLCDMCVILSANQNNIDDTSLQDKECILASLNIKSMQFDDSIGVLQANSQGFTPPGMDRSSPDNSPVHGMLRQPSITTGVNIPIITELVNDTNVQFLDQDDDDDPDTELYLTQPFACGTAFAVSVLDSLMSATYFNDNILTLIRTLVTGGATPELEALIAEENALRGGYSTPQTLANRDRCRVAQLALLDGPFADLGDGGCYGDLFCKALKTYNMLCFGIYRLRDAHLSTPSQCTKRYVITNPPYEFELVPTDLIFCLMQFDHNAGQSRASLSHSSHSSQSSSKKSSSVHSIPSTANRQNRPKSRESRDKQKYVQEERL
Sequence of Maxi-K (Slo1 α1/β3) (Q9NPA1 whole entry partner, species assumed): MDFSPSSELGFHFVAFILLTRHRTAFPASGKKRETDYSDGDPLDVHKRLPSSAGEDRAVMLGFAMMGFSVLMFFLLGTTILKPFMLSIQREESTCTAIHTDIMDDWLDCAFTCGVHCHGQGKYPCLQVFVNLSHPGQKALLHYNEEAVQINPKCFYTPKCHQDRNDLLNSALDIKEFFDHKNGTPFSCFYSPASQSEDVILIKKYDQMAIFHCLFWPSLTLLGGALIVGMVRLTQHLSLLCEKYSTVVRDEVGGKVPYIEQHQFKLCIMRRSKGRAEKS

IC50 / EC50 (WT human SLACK; [1]) | Mode (WT human SLACK) | IC50 / EC50 (WT human SLACK; EC50 for compounds of mode Act) [µM] | Structure (SMILES) | further results
5.4 µM | – | – | [2H]C([2H])([2H])C([2H])([2H])Oc1ccccc1S(=O)(=O)N1CC(c2nc(-c3ccc(F)cc3)no2)C1 [Compound 109, 5-(1-((2-(Ethoxy-d5)phenyl)sulfonyl)azetidin-3-yl)-3-(4-fluorophenyl)-1,2,4-oxadiazole] | Maxi-K (Slo1 α1/β3) IC50 (Maxi-K (Slo1 α1/β3)): inactive
4.9 µM | – | – | CCOc1ccccc1S(=O)(=O)N1CCC(c2nc(-c3ccc(F)cc3)no2)CC1 [Compound 76] | Maxi-K (Slo1 α1/β3) IC50 (Maxi-K (Slo1 α1/β3)): inactive
8.8 µM | – | – | O=S(=O)(c1ccccc1OCC(F)(F)F)N1CC(c2nc(-c3ccc(F)cc3)no2)C1 [Compound 113, 3-(4-Fluorophenyl)-5-(1-((2-(2,2,2-trifluoroethoxy)phenyl)sulfonyl)azetidin-3-yl)-1,2,4-oxadiazole] | Maxi-K (Slo1 α1/β3) IC50 (Maxi-K (Slo1 α1/β3)): inactive
Inactive | Inactive | – | CCOc1ccccc1S(=O)(=O)N1CC(c2cc(-c3ccc(F)cc3)on2)C1 [Compound 102] | –
11 µM | – | – | CCOc1ccccc1S(=O)(=O)N1CC(c2nc(-c3cccc(C(F)(F)F)c3)no2)C1 [Compound 48, 5-(1-((2-Ethoxyphenyl)sulfonyl)azetidin-3-yl)-3-(3-(trifluoromethyl)phenyl)-1,2,4-oxadiazole] | –
Inactive | Inactive | – | CCOc1ccccc1S(=O)(=O)N1CC(c2nc(-c3ccc(F)cn3)no2)C1 [Compound 67, 5-(1-((2-Ethoxyphenyl)sulfonyl)azetidin-3-yl)-3-(5-fluoropyridin-2-yl)-1,2,4-oxadiazole] | –
>10 µM | – | – | CCOc1ccccc1S(=O)(=O)N1CC(c2nc(-c3ccco3)no2)C1 [Compound 63, 5-(1-((2-Ethoxyphenyl)sulfonyl)azetidin-3-yl)-3-(furan-2-yl)-1,2,4-oxadiazole] | –
– | – | 2.5 | O=S(=O)(c1ccccc1OC1COC1)N1CC(c2nc(-c3ccc(F)cc3)no2)C1 [Compound 115, 3-(4-Fluorophenyl)-5-(1-((2-(oxetan-3-yloxy)phenyl)sulfonyl)azetidin-3-yl)-1,2,4-oxadiazole] | –
– | – | 4.1 | CCOc1ccccc1S(=O)(=O)N1CC(c2nc(-c3ccc(F)cc3)c[nH]2)C1 [Compound 99] | –
– | – | >10 | CCOc1ccccc1C(=O)N1CC(c2nc(-c3ccsc3)no2)C1 [Compound 33] | –
>10 µM | – | – | CCCc1ccccc1S(=O)(=O)N1CC(c2nc(-c3ccsc3)no2)C1 [Compound 30] | –
– | – | >10 | CCOc1ccccc1S(=O)(=O)N1CC(c2nnc(-c3ccc(F)cc3)o2)C1 [Compound 81] | –
– | – | >10 | CCOc1ccccc1S(=O)(=O)N1CC(c2cc(-c3ccc(F)cc3)n[nH]2)C1 [Compound 103] | –
Inactive | Inactive | – | O=S(=O)(c1cccc(Cl)c1)N1CC(c2nc(-c3ccsc3)no2)C1 [Compound 15, 5-(1-((3-Chlorophenyl)sulfonyl)azetidin-3-yl)-3-(thiophen-3-yl)-1,2,4-oxadiazole] | –
Inactive | Inactive | – | CCOc1ccccc1S(=O)(=O)N1CC(c2nc(-c3ccccn3)no2)C1 [Compound 64, 5-(1-((2-Ethoxyphenyl)sulfonyl)azetidin-3-yl)-3-(pyridin-2-yl)-1,2,4-oxadiazole] | –
Inactive | Inactive | – | CCOc1ccccc1S(=O)(=O)N1CC(c2nc(-c3cccc(Cl)c3)no2)C1 [Compound 45, 3-(3-Chlorophenyl)-5-(1-((2-ethoxyphenyl)sulfonyl)azetidin-3-yl)-1,2,4-oxadiazole] | –
6.0 µM | – | – | O=S(=O)(c1ccccc1OCC1CC1)N1CC(c2nc(-c3ccc(F)cc3)no2)C1 [Compound 114, 5-(1-((2-(Cyclopropylmethoxy)phenyl)sulfonyl)azetidin-3-yl)-3-(4-fluorophenyl)-1,2,4-oxadiazole] | –
Inactive | Inactive | – | CCOc1ccccc1S(=O)(=O)N1CC(c2nc(-c3cccc(F)c3)no2)C1 [Compound 42, 5-(1-((2-Ethoxyphenyl)sulfonyl)azetidin-3-yl)-3-(3-fluorophenyl)-1,2,4-oxadiazole] | –

IC50 / EC50 (WT human SLACK; [1]) | Mode (WT human SLACK) | IC50 / EC50 (WT human SLACK; EC50 for compounds of mode Act) [µM] | Structure (SMILES) | further results
>10 µM | – | – | CCOc1ncccc1S(=O)(=O)N1CC(c2nc(-c3ccc(F)cc3)no2)C1 [Compound 111] | –
7.9 µM | – | – | CCOc1ccccc1S(=O)(=O)N1CC(c2nc(-c3ccccc3F)no2)C1 [Compound 41, 5-(1-((2-Ethoxyphenyl)sulfonyl)azetidin-3-yl)-3-(2-fluorophenyl)-1,2,4-oxadiazole] | –
Inactive | Inactive | – | O=S(=O)(c1ccc(Cl)cc1)N1CC(c2nc(-c3ccsc3)no2)C1 [Compound 16, 5-(1-((4-Chlorophenyl)sulfonyl)azetidin-3-yl)-3-(thiophen-3-yl)-1,2,4-oxadiazole] | –
– | – | >10 | Cc1cn2cccc(S(=O)(=O)N3CC(c4nc(-c5ccc(F)cc5)no4)C3)c2n1 [Compound 126] | –
11 µM | – | – | CCOc1ccccc1S(=O)(=O)N1CC(c2nc(-c3ccc(Cl)cc3)no2)C1 [Compound 46, 3-(4-Chlorophenyl)-5-(1-((2-ethoxyphenyl)sulfonyl)azetidin-3-yl)-1,2,4-oxadiazole] | –
– | – | 7.5 | O=S(=O)(c1ccccc1Cl)N1CC(c2nc(-c3ccsc3)no2)C1 [Compound 14, 5-(1-((2-Chlorophenyl)sulfonyl)azetidin-3-yl)-3-(thiophen-3-yl)-1,2,4-oxadiazole] | –
Inactive | Inactive | – | O=S(=O)(c1ccc(F)cc1)N1CC(c2nc(-c3ccsc3)no2)C1 [Compound 13, 5-(1-((4-Fluorophenyl)sulfonyl)azetidin-3-yl)-3-(thiophen-3-yl)-1,2,4-oxadiazole] | –
Inactive | Inactive | – | CCOc1ccccc1S(=O)(=O)N1CC(c2nc(-c3ncccn3)no2)C1 [Compound 68, 5-(1-((2-Ethoxyphenyl)sulfonyl)azetidin-3-yl)-3-(pyrimidin-2-yl)-1,2,4-oxadiazole] | –
>10 µM | – | – | CCOc1ccccc1S(=O)(=O)N1CC(c2nc(-c3ccccc3)no2)C1 [Compound 40, 5-(1-((2-Ethoxyphenyl)sulfonyl)azetidin-3-yl)-3-phenyl-1,2,4-oxadiazole] | –
Inactive | Inactive | – | CCOc1ccccc1S(=O)(=O)N1CC(c2nc(-c3ccncc3)no2)C1 [Compound 66, 5-(1-((2-Ethoxyphenyl)sulfonyl)azetidin-3-yl)-3-(pyridin-4-yl)-1,2,4-oxadiazole] | –
9.2 µM | – | – | CCOc1ccccc1S(=O)(=O)N1CC(F)(c2nc(-c3ccc(F)cc3)no2)C1 [Compound 70] | –
– | – | >10 | O=S(=O)(c1cccn2ccnc12)N1CC(c2nc(-c3ccc(F)cc3)no2)C1 [Compound 125] | –
Inactive | Inactive | – | CCOc1ccccc1S(=O)(=O)N1CC(c2cc(-c3ccc(F)cc3)no2)C1 [Compound 92] | –
8.9 µM | – | – | O=S(=O)(c1ccccc1N1CCCC1)N1CC(c2nc(-c3ccc(F)cc3)no2)C1 [Compound 117, 3-(4-Fluorophenyl)-5-(1-((2-(pyrrolidin-1-yl)phenyl)sulfonyl)azetidin-3-yl)-1,2,4-oxadiazole] | –
– | – | >10 | CCOc1ccccc1NC(=O)N1CC(c2nc(-c3ccsc3)no2)C1 [Compound 35] | –
– | – | 2.3 | O=S(=O)(c1cccc2ccoc12)N1CC(c2nc(-c3ccc(F)cc3)no2)C1 [Compound 120, 5-(1-(Benzofuran-7-ylsulfonyl)azetidin-3-yl)-3-(4-fluorophenyl)-1,2,4-oxadiazole] | –
>10 µM | – | – | CCOc1ccccc1S(=O)(=O)N1CC[C@@H](c2nc(-c3ccc(F)cc3)no2)C1 [Compound 74] | –
– | – | 6.2 | O=S(=O)(c1cccc(C(F)(F)F)c1)N1CC(c2nc(-c3ccsc3)no2)C1 [Compound 18, 3-(Thiophen-3-yl)-5-(1-((3-(trifluoromethyl)phenyl)sulfonyl)azetidin-3-yl)-1,2,4-oxadiazole] | –

From PMC10842602 (Bioorganic & medicinal chemistry, 2023)
